Results as given in ChEMBL document CHEMBL1140495, “Neutral 5-substituted 4-anilinoquinazolines as potent, orally active inhibitors of erbB2 receptor tyrosine kinase” (Bioorg Med Chem Lett, 2007).
Each block holds one molecule with its values, some of them ahead of it. Active and inactive are the calls of the source. The rule behind the calls is not given here.

What was measured:
[1] = target: T1, Receptor tyrosine-protein kinase erbB-2 (Homo sapiens, UniProt P04626); test: Inhibition of ErbB2 kinase
T1 sequence (P04626 whole entry): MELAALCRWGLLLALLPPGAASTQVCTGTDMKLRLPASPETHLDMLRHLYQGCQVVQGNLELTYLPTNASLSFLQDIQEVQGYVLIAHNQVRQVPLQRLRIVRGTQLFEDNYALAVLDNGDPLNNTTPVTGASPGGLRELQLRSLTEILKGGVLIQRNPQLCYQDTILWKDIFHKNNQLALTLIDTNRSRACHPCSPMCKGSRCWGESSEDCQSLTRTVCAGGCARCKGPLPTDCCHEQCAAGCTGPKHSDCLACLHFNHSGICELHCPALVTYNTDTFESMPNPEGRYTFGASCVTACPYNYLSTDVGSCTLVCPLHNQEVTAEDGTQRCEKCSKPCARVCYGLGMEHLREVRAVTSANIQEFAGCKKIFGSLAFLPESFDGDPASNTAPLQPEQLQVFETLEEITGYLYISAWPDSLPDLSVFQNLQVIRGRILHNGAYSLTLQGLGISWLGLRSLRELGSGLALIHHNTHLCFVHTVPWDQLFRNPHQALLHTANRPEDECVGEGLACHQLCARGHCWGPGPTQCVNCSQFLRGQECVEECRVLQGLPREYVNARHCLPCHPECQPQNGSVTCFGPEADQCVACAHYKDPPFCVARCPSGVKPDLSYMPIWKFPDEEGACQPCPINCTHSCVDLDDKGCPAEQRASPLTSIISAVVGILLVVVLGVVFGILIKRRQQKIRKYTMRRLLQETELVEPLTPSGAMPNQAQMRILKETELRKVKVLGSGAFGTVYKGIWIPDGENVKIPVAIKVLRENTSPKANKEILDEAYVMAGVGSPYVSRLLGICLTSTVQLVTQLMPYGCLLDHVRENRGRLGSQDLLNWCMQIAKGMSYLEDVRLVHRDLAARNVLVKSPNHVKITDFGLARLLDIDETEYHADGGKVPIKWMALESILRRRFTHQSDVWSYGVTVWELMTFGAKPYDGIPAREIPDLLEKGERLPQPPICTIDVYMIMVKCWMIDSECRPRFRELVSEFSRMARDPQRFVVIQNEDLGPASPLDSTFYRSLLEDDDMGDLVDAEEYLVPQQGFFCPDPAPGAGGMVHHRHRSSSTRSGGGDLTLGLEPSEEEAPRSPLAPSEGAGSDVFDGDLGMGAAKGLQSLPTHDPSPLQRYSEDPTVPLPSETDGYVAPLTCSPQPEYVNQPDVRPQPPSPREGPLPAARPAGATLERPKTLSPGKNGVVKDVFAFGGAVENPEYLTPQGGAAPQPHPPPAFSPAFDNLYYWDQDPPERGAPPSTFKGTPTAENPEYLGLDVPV

[2] = target: T1, Receptor tyrosine-protein kinase erbB-2; test: Inhibition of Erb2 autophosphorylation by cellular clone 24 assay; assay type: functional
[3] = Lipophilicity, log D of the compound; assay type: physicochemical; conditions: octanol/water
[4] = target: Epidermal growth factor receptor (Homo sapiens, UniProt P00533)
Epidermal growth factor receptor, sequence (P00533 whole entry): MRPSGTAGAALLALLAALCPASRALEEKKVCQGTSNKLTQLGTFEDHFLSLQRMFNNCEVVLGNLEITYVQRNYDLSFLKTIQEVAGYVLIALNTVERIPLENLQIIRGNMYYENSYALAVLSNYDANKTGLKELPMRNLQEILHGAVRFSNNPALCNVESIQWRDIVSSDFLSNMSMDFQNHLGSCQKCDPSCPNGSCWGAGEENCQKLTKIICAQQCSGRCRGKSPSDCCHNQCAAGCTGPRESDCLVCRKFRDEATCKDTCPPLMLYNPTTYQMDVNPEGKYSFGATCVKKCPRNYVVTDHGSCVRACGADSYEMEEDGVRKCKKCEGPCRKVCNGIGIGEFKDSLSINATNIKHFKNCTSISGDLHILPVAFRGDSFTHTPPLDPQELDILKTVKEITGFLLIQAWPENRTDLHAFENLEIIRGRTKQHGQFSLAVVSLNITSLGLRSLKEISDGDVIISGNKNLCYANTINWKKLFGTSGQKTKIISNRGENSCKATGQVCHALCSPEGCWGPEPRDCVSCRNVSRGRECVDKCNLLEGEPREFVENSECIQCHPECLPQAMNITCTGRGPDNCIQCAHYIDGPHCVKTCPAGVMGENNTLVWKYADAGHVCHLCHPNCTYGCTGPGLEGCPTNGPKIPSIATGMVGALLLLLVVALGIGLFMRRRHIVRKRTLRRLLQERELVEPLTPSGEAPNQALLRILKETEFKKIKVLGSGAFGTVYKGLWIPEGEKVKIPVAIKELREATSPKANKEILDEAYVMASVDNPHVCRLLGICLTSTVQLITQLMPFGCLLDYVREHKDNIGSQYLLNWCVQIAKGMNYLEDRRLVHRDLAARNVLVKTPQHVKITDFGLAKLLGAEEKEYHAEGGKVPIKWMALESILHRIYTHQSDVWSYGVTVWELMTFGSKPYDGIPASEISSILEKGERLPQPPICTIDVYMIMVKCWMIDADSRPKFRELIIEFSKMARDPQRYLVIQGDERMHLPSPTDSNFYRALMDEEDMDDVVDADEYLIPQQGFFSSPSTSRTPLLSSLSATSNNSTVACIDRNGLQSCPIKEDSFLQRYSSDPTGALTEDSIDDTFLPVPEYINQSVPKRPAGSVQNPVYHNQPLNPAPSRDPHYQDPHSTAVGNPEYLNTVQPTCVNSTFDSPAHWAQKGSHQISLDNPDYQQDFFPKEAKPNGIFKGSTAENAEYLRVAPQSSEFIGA

[5] = Antiproliferative activity against BT474C cells; assay type: functional, cell-based; conditions: Homo sapiens
KB [6] = test: Antiproliferative activity against human KB cells
KB [7] = test: Effect on growth of human KB cells
[8] = target: Vascular endothelial growth factor receptor 2 (Homo sapiens, UniProt P35968); test: Inhibition of Kdr
Vascular endothelial growth factor receptor 2, sequence (P35968 whole entry): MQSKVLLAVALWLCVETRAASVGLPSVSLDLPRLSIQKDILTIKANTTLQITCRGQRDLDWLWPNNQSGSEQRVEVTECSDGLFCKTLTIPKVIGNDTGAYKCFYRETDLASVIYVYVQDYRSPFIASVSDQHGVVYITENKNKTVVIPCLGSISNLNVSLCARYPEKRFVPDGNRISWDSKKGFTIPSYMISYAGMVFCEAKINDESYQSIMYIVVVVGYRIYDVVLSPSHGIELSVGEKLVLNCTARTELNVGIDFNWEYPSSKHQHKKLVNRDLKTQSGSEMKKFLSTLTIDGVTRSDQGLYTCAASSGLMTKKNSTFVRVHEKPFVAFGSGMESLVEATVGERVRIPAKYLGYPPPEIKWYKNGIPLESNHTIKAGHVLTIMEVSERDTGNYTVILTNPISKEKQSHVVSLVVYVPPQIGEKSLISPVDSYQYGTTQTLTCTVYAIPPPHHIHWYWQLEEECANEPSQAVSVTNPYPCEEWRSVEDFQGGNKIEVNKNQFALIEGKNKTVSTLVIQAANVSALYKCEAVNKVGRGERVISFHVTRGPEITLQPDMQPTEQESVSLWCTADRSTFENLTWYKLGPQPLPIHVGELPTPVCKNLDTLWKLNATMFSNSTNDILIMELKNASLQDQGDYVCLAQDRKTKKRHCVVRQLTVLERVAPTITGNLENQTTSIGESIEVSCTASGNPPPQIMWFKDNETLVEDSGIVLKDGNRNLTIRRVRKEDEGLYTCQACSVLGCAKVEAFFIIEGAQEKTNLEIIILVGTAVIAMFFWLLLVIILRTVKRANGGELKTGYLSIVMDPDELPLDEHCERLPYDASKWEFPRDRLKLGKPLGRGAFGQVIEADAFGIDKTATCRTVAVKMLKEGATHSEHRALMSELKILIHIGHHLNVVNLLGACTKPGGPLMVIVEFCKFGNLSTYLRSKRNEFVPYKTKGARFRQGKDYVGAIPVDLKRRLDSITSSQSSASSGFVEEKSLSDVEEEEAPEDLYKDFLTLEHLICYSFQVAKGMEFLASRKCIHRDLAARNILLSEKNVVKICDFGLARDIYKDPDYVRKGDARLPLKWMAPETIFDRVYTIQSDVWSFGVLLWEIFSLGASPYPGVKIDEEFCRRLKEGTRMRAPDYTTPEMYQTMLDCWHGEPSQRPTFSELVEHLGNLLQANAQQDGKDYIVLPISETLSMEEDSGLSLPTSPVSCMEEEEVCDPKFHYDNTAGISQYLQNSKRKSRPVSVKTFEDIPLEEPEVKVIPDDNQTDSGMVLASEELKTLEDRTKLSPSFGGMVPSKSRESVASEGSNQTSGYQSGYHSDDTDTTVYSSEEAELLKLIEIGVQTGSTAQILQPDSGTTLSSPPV

[9] = target: Proto-oncogene tyrosine-protein kinase Src (Homo sapiens, UniProt P12931); test: Inhibition of Src
Proto-oncogene tyrosine-protein kinase Src, sequence (P12931 2-536 limits assumed): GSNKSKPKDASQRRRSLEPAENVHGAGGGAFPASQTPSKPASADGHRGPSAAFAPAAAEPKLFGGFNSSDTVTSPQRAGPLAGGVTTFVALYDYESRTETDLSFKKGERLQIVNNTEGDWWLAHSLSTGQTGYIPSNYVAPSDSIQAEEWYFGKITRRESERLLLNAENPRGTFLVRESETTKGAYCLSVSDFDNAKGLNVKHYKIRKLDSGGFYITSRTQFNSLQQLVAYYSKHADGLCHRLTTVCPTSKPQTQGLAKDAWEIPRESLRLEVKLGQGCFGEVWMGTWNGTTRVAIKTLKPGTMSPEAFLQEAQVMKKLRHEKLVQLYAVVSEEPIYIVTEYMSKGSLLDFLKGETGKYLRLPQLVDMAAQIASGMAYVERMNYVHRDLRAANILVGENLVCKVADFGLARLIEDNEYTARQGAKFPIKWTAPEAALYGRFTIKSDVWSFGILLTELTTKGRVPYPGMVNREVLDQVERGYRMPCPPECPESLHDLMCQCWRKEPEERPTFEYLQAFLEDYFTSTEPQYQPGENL

[10] = Volume of distribution at steady state in Alderley Park mouse at 2 mg/kg, iv and 5 mg/kg, po; assay type: ADME, organism-based; conditions: in vivo, read-out: Vdss
How it was run: (§1)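 Pharmacokinetics after intravenous dosing at 2 mg/kg and oral dosing at 5 mg/kg in immunocompetent female Alderley Park mice and in female Alderley Park rats. Male Alderley Park beagles received 50 mg iv and 250 mg p.o.; dog figures are means. AUC is AUC0-24 taken from the oral dose.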

Mus musculus [11] = test: AUC (0 to 24 hrs) in Alderley Park mouse at 5 mg/kg, po; assay type: ADME, organism-based, Plasma; set-up: time < 24 hr, dose 5 mg/kg, route oral; conditions: in vivo; how it was run: as §1
Mus musculus [12] = test: Bioavailability in Alderley Park mouse at 2 mg/kg, iv and 5 mg/kg, po; assay type: ADME, organism-based; conditions: in vivo; how it was run: as §1
[13] = Volume of distribution at steady state in Alderley Park rat at 2 mg/kg, iv and 5 mg/kg, po; assay type: ADME, organism-based; conditions: in vivo, read-out: Vdss; how it was run: as §1
[14] = Clearance in Alderley Park rat at 2 mg/kg, iv and 5 mg/kg, po; assay type: ADME, organism-based; conditions: in vivo; how it was run: as §1
[15] = AUC (0 to 24 hrs) in Alderley Park rat at 5 mg/kg, po; assay type: ADME, organism-based; set-up: time < 24 hr, dose 5 mg/kg, route oral; conditions: plasma; how it was run: as §1
[16] = Bioavailability in Alderley Park rat at 2 mg/kg, iv and 5 mg/kg, po; assay type: ADME, organism-based; conditions: in vivo; how it was run: as §1
[17] = Volume of distribution at steady state in Alderley Park Beagle dog at 50 mg/kg, iv and […], po; assay type: ADME, organism-based, Canis lupus familiaris; conditions: in vivo, read-out: Vdss; how it was run: as §1
Canis familiaris [18] = test: AUC (0 to 24 hrs) in Alderley Park Beagle dog at […], po; assay type: ADME, organism-based, Canis lupus familiaris, Plasma; set-up: time < 24 hr, route oral; conditions: in vivo; how it was run: as §1
Canis familiaris [19] = test: Bioavailability in Alderley Park Beagle dog at 50 mg/kg, iv and […], po; assay type: ADME, organism-based, Canis lupus familiaris; conditions: in vivo; how it was run: as §1
[20] = Plasma concentration in mouse at 50 mg/kg, po after 2 hrs; assay type: ADME, organism-based; set-up: dose 50 mg/kg, route oral
How it was run: (§2)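 Female mice were given a single oral dose of 50 mg/kg without ABT. Total plasma concentration was measured at 2, 4, 6, 16 and 24 h, and AUC was derived.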

[21] = Plasma concentration in mouse at 50 mg/kg, po in presence of 1-aminobenzotriazole after 2 hrs; assay type: ADME, organism-based; set-up: dose 50 mg/kg, route oral
[22] = Plasma concentration in mouse at 50 mg/kg, po in presence of 1-aminobenzotriazole after 4 hrs; assay type: ADME, organism-based; set-up: dose 50 mg/kg, route oral
[23] = Plasma concentration in mouse at 50 mg/kg, po in presence of 1-aminobenzotriazole after 6 hrs; assay type: ADME, organism-based; set-up: dose 50 mg/kg, route oral
[24] = Plasma concentration in mouse at 50 mg/kg, po in presence of 1-aminobenzotriazole after 16 hrs; assay type: ADME, organism-based; set-up: dose 50 mg/kg, route oral
[25] = Plasma concentration in mouse at 50 mg/kg, po in presence of 1-aminobenzotriazole after 24 hrs; assay type: ADME, organism-based; set-up: dose 50 mg/kg, route oral
Mus musculus [26] = test: AUC in mouse at 50 mg/kg, po; assay type: ADME, organism-based, Plasma; set-up: dose 50 mg/kg, route oral; conditions: in vivo; how it was run: as §2
[27] = AUC in mouse at 50 mg/kg, po in presence of 1-aminobenzotriazole; assay type: ADME, organism-based; set-up: dose 50 mg/kg, route oral; conditions: plasma
Phospholipidosis = test: In vivo phospholipidosis in rat after 14 days at 600 mg/kg dose q.d.; assay type: ADME, organism-based; set-up: dose 600 mg/kg; conditions: 336 h
How it was run: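 Rat toxicology study lasting 14 days with once-daily dosing at up to 600 mg/kg, examined for phospholipidosis.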

BT474C [28] = test: Antitumor activity against human BT474C cells xenografted mouse at 50 mg/kg, po qd for 21 days; assay type: functional, organism-based; set-up: dose 50 mg/kg
BT474C [29] = test: Antitumor activity against human BT474C cells xenografted mouse at 50 mg/kg, po bid for 21 days; assay type: functional, organism-based; set-up: dose 50 mg/kg
Mus musculus [30] = test: Inhibition of erbB2 phosphorylation in human BT474C cells xenografted mouse at 50 mg/kg, po bid for 21 days; assay type: functional; conditions: 504 h
LoVo [31] = test: Growth inhibition of LoVo cells xenografted in mouse at 50 mg/kg, po bid; assay type: functional, organism-based; set-up: dose 50 mg/kg; conditions: Homo sapiens
How it was run: (§3)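 LoVo xenografts in mice were dosed orally at 50 mg/kg b.i.d. Tumour growth and tumour phospho-EGFR were assessed.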

Mus musculus [32] = test: Inhibition of phospho-EGFR in LoVo cells xenografted mouse at 50 mg/kg, po bid; assay type: functional, organism-based; set-up: dose 50 mg/kg; how it was run: as §3
LoVo [33] = test: Growth inhibition of LoVo cells xenografted in rat at 300 mg/kg, po qd; conditions: Homo sapiens
Rattus norvegicus = test: Inhibition of phospho-EGFR in LoVo cells xenografted rat at 300 mg/kg, po qd
Mus musculus [34] = test: Inhibition of erbB2 phosphorylation in human BT474C cells xenografted mouse at 50 mg/kg, po

SMILES: O=C(CO)N1CCC[C@H]1COc1cccc2ncnc(Nc3ccc(OCc4ccccn4)c(Cl)c3)c12
IC50 [1]: 2 nM | IC50 [2]: 259 nM | logD [3]: 3 | IC50 [4]: 327 nM

SMILES: C[C@@H](COc1cccc2ncnc(Nc3ccc(OCc4ccccn4)c(Cl)c3)c12)N(C)C(=O)CO
IC50 [1]: 19 nM | IC50 [2]: 131 nM | logD [3]: 3 | IC50 [4]: 2580 nM

SMILES: C[C@H](COc1cccc2ncnc(Nc3ccc(OCc4ccccn4)c(Cl)c3)c12)N(C)C(=O)CO
IC50 [1]: < 2 nM | IC50 [2]: 11 nM | logD [3]: 3 | IC50 [4]: 3 nM

SMILES: CN(CCOc1cccc2ncnc(Nc3ccc(OCc4ccccn4)c(Cl)c3)c12)C(=O)CO
IC50 [1]: 4 nM | IC50 [2]: 43 nM | logD [3]: 3 | IC50 [8]: > 1000 nM | IC50 [9]: > 1000 nM | IC50 [5]: 130 nM | IC50 (KB [6]): 621 nM | IC50 (KB [7]): 8140 nM | Vd [10]: 0.7 L/kg | AUC (Mus musculus [11]): 0.02 µM·h | F (Mus musculus [12]): 4% | Vd [13]: 0.9 L/kg | clearance [14]: 10 mL/min/kg | AUC(0-t) at 24 h [15]: 5.5 µM·h | bioavailability [16]: 32% | Vd [17]: 1 L/kg | AUC (Canis familiaris [18]): 32 µM·h | F (Canis familiaris [19]): 51% | concentration at 2 h [20]: 0.35 µM | concentration at 2 h [21]: 16.5 µM | concentration at 4 h [22]: 13.8 µM | concentration at 6 h [23]: 6.3 µM | concentration at 16 h [24]: 0.026 µM | concentration at 24 h [25]: 0.007 µM | AUC (Mus musculus [26]): 0.89 µM·h | AUC [27]: 99 µM·h | Phospholipidosis (Phospholipidosis): Not Active | Activity (BT474C [28]): Active | Activity (BT474C [29]): Active | inhibition in vivo at 50 mg/kg (Mus musculus [30]): 70% | Activity (LoVo [31]): inactive | Activity (Mus musculus [32]): inactive | IC50 [4]: 35 nM | Activity (LoVo [33]): inactive | Activity (Rattus norvegicus): inactive | inhibition in vivo at 50 mg/kg (Mus musculus [34]): 70%

SMILES: C[C@@H](CN(C)C(=O)CO)Oc1cccc2ncnc(Nc3ccc(OCc4ccccn4)c(Cl)c3)c12
IC50 [1]: 22 nM | IC50 [2]: 291 nM | logD [3]: 3 | IC50 [4]: 191 nM

Second part, led by results:

IC50 [1]: < 2 nM | IC50 [2]: 11 nM | logD [3]: 3 | IC50 (KB [6]): 141 nM | IC50 (KB [7]): 6940 nM | IC50 [4]: 2 nM
SMILES: C[C@H](CN(C)C(=O)CO)Oc1cccc2ncnc(Nc3ccc(OCc4ccccn4)c(Cl)c3)c12
IC50 [5]: 34 nM

IC50 [1]: < 2 nM | IC50 [2]: 147 nM | logD [3]: 3 | IC50 [4]: 97 nM
SMILES: O=C(CO)N1CCC[C@@H]1COc1cccc2ncnc(Nc3ccc(OCc4ccccn4)c(Cl)c3)c12
